According to ChEMBL document CHEMBL4007421, “Discovery and Preclinical Characterization of 3-((4-(4-Chlorophenyl)-7-fluoroquinoline-3-yl)sulfonyl)benzonitrile, a Novel Non-acetylenic Metabotropic Glutamate Receptor 5 (mGluR5) Negative Allosteric Modulator for Psychiatric Indications” (J Med Chem, 2017):

Key:
[1] = system: Liver; assay: Intrinsic clearance in human liver microsomes at 2.5 uM assessed per gram of liver; assay type: ADME, microsome
[2] = system: Liver; assay: Intrinsic clearance in rat liver microsomes at 2.5 uM assessed per gram of liver; assay type: ADME, microsome
[3] = target: Metabotropic glutamate receptor 5 (Rattus norvegicus) (UniProt P31424); assay: Displacement of [3H]M-MPEP from rat mGluR5 expressed in rat cerebrocortical membrane at 1 uM after 60 mins relative to control; assay type: cell membranes
[4] = Plasma concentration in ip dosed Wistar rat at anxiolytic MED administered as suspension after 75 mins during Vogel punished drinking conflict test; assay type: ADME, organism-based
[5] = system: Rattus norvegicus; assay: Anxiolytic activity in ip dosed Wistar rat assessed as increase in water drinking time during punished period administered as suspension by Vogel punished drinking conflict test; assay type: functional; conditions: read-out: MED
How it was run: (§1)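 Vogel punished-drinking test in rats, single i.p. or p.o. dose as suspension in 5% Tween 80; plasma sampled ~45 min after i.p. or ~75 min after p.o. dosing.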

[6] = target: Metabotropic glutamate receptor 5 (Homo sapiens, UniProt P41594); assay: Negative allosteric modulation of human mGluR5a expressed in CHO cells assessed as reduction in DHPG-induced cytosolic Ca2+ influx after 10 to 20 mins by fluo-4/AM-dye based fluorometric analysis; assay type: functional, cell-based
[7] = system: Rattus norvegicus; assay: Effect on spatial learning performance in po dosed Wistar rat measured as escape latency dosed 1 hr prior to first daily trial by Morris water maze test; assay type: ADME, organism-based; conditions: in vivo
How it was run: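 Morris water maze with male Harlan-Wistar rats (190–220 g): three trials a day for 4 days, hidden 10 cm platform, video tracking; 30 mg/kg p.o. in Type IV lipid formulation 1 h before first daily trial; plasma taken after last Day 4 trial; 7–17 rats/group.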

[8] = system: Plasma; assay: Plasma concentration in Wistar rat at 30 mg/kg, po administered as single dose; assay type: ADME, organism-based; conditions: in vivo
[9] = system: Rattus norvegicus; assay: Anxiolytic activity in po dosed Wistar rat assessed as increase in water drinking time during punished period administered as suspension by Vogel punished drinking conflict test; assay type: functional; conditions: read-out: MED; how it was run: as §1
[10] = system: Rattus norvegicus; assay: Therapeutic index, ratio of MED for effect on spatial learning performance in po dosed Wistar rat by Morris water maze test to MED for anxiolytic activity in Wistar rat by Vogel punished drinking conflict test
How it was run: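 Index is the Morris water maze minimum effective dose (oral, given 1 h before the first daily trial, 4 days of 3 trials) divided by the Vogel punished drinking minimum effective dose.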

[11] = target: Metabotropic glutamate receptor 5 (Rattus norvegicus, UniProt P31424); assay: Displacement of [3H]M-MPEP from mGluR5 in Sprague-Dawley rat cerebrocortical membranes after 60 mins
[12] = system: Rattus norvegicus; assay: Therapeutic index, ratio of plasma concentration causing effect on spatial learning performance in po dosed Wistar rat by Morris water maze test to plasma concentration causing anxiolytic activity in Wistar rat by Vogel punished drinking conflict test
How it was run: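 Index is the plasma level in rats at 30 mg/kg p.o. in the Morris water maze (sampled after the last trial on Day 4) divided by the plasma level at the Vogel minimum effective dose. Vogel plasma was sampled right after the test.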

[13] = Plasma concentration in ip dosed Wistar rat at anxiolytic MED administered as suspension after 45 mins during Vogel punished drinking conflict test; assay type: ADME, organism-based
How it was run: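 Vehicle was a suspension containing 5% Tween 80, given i.p. at the Vogel minimum effective dose. Plasma was sampled about 45 min after dosing, right after the Vogel punished drinking test.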

[14] = system: Plasma; assay: Plasma concentration in Wistar rat at 30 mg/kg, ip administered as single dose; assay type: ADME, organism-based; conditions: in vivo
How it was run: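 Rats dosed i.p. at 30 mg/kg. Plasma level was taken about 45 min after dosing, at the end of the Vogel session.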

[15] = system: Rattus norvegicus; assay: Toxicity in po dosed Harlan-Wistar rat assessed as decrease in spontaneous locomotor activity photocell-based activity monitor test; assay type: organism-based; conditions: in vivo
How it was run: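 Male Wistar rats were given 0, 10, 30 or 50 mg/kg p.o. Spontaneous locomotor activity (ambulatory movement) was recorded in a photocell-based activity monitor.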

[16] = system: Rattus norvegicus; assay: Anxiolytic activity in po dosed Wistar rat assessed as reduction in freezing behavior by contextual fearing test; assay type: functional; conditions: read-out: MED
[17] = system: Rattus norvegicus; assay: Anxiolytic activity in po dosed Wistar rat assessed as reduction in ultrasonic vocalization; assay type: functional

Metabotropic glutamate receptor 5 (Rattus norvegicus, UniProt P31424), sequence (P31424 whole entry): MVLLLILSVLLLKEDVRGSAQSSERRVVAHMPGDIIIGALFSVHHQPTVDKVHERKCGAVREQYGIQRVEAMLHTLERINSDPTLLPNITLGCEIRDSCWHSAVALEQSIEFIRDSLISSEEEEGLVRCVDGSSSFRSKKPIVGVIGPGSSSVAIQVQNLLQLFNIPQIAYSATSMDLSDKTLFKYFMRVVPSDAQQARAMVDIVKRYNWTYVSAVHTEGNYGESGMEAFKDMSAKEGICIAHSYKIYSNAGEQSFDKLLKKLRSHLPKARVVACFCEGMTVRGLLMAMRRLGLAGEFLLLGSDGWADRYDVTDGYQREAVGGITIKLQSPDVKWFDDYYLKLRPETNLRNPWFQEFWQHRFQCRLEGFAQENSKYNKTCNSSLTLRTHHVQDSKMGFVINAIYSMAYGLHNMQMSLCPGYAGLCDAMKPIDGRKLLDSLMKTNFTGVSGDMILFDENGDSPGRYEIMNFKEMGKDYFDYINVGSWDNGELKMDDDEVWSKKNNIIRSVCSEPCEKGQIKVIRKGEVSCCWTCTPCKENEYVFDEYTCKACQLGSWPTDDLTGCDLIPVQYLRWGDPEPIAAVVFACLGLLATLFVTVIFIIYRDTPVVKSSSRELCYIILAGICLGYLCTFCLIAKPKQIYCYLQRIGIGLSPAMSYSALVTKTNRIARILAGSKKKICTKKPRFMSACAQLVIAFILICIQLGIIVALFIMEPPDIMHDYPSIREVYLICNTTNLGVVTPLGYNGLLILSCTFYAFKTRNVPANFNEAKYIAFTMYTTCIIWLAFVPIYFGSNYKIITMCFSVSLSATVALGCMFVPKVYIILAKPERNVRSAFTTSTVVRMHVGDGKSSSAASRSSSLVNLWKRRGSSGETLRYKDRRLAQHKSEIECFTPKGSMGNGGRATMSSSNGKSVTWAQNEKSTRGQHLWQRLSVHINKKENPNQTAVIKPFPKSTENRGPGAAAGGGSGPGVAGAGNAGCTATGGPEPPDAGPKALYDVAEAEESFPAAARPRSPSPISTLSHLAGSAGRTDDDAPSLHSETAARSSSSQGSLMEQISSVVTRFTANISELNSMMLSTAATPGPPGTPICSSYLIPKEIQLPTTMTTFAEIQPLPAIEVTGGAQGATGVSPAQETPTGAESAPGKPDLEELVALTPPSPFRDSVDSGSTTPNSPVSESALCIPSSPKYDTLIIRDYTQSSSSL
Metabotropic glutamate receptor 5 (Rattus norvegicus), sequence (P31424 21-1203 limits assumed): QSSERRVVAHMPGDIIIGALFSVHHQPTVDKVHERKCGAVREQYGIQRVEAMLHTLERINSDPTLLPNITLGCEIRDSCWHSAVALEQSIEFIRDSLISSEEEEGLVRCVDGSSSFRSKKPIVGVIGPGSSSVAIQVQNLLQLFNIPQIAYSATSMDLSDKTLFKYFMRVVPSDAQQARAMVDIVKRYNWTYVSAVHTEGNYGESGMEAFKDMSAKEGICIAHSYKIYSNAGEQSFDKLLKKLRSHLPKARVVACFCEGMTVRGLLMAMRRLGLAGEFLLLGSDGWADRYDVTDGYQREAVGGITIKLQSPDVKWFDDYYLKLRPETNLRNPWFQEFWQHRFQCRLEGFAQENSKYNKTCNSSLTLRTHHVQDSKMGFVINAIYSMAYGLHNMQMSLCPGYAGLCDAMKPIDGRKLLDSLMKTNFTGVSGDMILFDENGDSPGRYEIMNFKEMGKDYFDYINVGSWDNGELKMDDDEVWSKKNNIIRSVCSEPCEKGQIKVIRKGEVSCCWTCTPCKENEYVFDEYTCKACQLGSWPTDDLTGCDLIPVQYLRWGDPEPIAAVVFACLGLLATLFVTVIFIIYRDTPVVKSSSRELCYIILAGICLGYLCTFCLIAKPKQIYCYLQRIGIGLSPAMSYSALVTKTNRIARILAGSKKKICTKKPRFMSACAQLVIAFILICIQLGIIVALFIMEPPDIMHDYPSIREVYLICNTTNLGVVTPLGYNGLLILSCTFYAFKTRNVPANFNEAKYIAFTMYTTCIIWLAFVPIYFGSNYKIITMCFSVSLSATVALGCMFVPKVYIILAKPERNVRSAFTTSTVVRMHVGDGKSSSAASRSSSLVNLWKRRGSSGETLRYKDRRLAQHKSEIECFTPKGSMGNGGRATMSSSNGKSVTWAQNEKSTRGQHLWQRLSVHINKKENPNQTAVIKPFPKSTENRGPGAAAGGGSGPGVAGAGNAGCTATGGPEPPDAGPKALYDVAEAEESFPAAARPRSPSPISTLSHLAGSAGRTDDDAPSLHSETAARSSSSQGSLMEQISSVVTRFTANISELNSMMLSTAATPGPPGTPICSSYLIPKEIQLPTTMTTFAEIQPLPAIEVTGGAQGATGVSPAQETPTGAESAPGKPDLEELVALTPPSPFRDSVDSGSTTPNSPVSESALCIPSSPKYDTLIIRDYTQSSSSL
Metabotropic glutamate receptor 5 (Homo sapiens, UniProt P41594), sequence (P41594 whole entry): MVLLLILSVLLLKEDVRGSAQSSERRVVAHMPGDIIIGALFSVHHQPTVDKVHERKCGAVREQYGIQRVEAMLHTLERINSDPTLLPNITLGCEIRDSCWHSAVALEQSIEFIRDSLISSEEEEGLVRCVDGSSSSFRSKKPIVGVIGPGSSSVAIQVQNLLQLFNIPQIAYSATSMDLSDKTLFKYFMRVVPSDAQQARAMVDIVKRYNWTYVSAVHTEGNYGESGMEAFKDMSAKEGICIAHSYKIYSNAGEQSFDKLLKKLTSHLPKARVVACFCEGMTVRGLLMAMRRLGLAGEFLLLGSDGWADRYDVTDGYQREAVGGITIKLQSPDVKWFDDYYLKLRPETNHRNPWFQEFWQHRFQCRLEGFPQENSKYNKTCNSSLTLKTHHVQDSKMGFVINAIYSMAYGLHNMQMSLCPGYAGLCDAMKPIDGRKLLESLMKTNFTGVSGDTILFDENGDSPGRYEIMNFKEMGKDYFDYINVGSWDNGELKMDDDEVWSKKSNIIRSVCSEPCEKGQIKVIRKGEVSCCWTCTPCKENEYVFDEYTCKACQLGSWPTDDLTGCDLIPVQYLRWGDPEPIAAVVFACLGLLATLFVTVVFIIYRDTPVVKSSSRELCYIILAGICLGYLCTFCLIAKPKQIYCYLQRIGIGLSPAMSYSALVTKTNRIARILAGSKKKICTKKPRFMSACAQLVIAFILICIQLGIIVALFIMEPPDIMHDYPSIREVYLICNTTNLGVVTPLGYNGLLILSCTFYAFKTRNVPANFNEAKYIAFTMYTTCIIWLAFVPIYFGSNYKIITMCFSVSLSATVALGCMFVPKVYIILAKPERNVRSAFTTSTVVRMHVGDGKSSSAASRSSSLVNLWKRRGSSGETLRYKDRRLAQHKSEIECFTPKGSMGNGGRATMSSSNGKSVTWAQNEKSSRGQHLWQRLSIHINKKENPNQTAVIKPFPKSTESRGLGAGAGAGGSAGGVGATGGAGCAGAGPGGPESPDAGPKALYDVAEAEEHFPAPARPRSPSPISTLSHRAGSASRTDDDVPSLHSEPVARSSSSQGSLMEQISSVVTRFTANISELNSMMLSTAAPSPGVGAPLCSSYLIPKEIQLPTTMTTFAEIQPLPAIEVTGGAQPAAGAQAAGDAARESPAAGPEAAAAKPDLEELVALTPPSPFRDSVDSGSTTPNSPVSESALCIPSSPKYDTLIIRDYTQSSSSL

Row | Compound | CLint [1] [mL/min/g] | CLint [2] [mL/min/g] | inhibition [3] [%] | minimal effective dose [5] [mg/kg] | IC50 [6] [µM] | Ki [11] [µM] | concentration at 0.75 h [13] [nM] | further results
1 | O=S(=O)(c1ccc(F)cc1)c1cnc2cc(F)c(Cl)cc2c1-c1ccc(Cl)cc1 | 0.01 | 0.34 | 43.7 | – | – | – | – | –
2 | O=S(=O)(c1cc(Cl)cc(Cl)c1)c1cnc2cc(F)ccc2c1-c1ccc(F)cc1 | 0.18 | 1.15 | – | > 30 | 0.025 | – | – | concentration at 1.25 h [4]: 165 nM
3 | O=S(=O)(c1ccc(F)c(Cl)c1)c1cnc2cc(F)ccc2c1-c1ccc(F)cc1 | 0.69 | 0.89 | – | 10 | 0.021 | 0.0052 | 71 | Activity [7]: Toxic; concentration [8]: 968 nM; minimal effective dose [9]: 3 mg/kg; TI [10]: <=10; TI [12]: <=9.1
4 | O=S(=O)(c1ccc(F)c(F)c1)c1cnc2cc(F)ccc2c1-c1ccc(F)cc1 | 0.44 | 0.67 | – | > 30 | 0.043 | 0.0191 | – | concentration [14]: 247 nM
5 | O=S(=O)(c1ccc(F)c(F)c1)c1cnc2cc(F)ccc2c1-c1ccc(Cl)cc1 | 0.01 | 1.41 | – | 10 | 0.022 | 0.0171 | – | minimal effective dose [9]: 10 mg/kg
6 | O=S(=O)(c1ccc(F)cc1)c1cnc2c(F)cc(Cl)cc2c1-c1ccc(Cl)cc1 | 0.01 | 0.09 | 19 | – | – | – | – | –
7 | O=S(=O)(c1cc(F)cc(F)c1)c1cnc2cc(F)ccc2c1-c1cccc(F)c1 | 0.06 | 1.8 | – | > 30 | 0.074 | 0.0326 | – | concentration [14]: 63 nM
8 | O=S(=O)(c1cc(Cl)cc(Cl)c1)c1cnc2cc(F)ccc2c1-c1cccc(F)c1 | 0.41 | 1.53 | – | 30 | 0.035 | 0.0107 | 90.6 | –
9 | O=S(=O)(c1cc(Cl)cc(Cl)c1)c1cnc2cc(F)ccc2c1-c1ccc(Cl)cc1 | 0.13 | 0.77 | – | 30 | 0.094 | 0.0303 | 377 | –
10 | O=S(=O)(c1cc(F)cc(F)c1)c1cnc2cc(F)ccc2c1-c1ccc(F)cc1 | 0.01 | 0.93 | – | > 30 | 0.025 | 0.018 | – | concentration [14]: 206 nM; minimal effective dose [9]: > 10 mg/kg
11 | O=S(=O)(c1cccc(F)c1)c1cnc2c(F)cccc2c1-c1ccc(F)cc1 | 0.19 | 0.2 | – | 30 | 0.069 | 0.0316 | 1210 | –
12 | O=S(=O)(c1ccc(F)cc1)c1cnc2cc(Cl)c(F)cc2c1-c1ccc(Cl)cc1 | 0.01 | 0.57 | 48 | – | – | – | – | –
13 | O=S(=O)(c1ccc(F)cc1)c1cnc2cc(F)ccc2c1-c1ccc(Cl)cc1 | 1.23 to 1.25 | 0.89 | 91.6 | – | – | 0.0386 | – | –
14 | N#Cc1ccc2ncc(S(=O)(=O)c3ccc(F)cc3)c(-c3ccc(Cl)cc3)c2c1 | 0.01 | 0.04 | 39.7 | – | – | – | – | –
15 | N#Cc1ccc2c(-c3ccc(Cl)cc3)c(S(=O)(=O)c3ccc(F)cc3)cnc2c1 | 0.01 | 0.01 | 8.7 | – | – | – | – | –
16 | O=S(=O)(c1ccc(F)cc1)c1cnc2c(F)cccc2c1-c1ccc(Cl)cc1 | 0.28 | 0.06 | 91.5 | – | – | 0.016 | – | –
17 | O=S(=O)(c1ccc(F)cc1)c1cnc2ccc(F)cc2c1-c1ccc(Cl)cc1 | 0.12 | 0.4 | 76.3 | – | – | 0.18 | – | –
18 | Cc1cccc(C#Cc2ccccc2)n1 | 1.61 | 0.19 | – | 3 | – | – | – | minimal effective dose [9]: 3 mg/kg
19 | O=S(=O)(c1ccc(F)c(F)c1)c1cnc2c(F)cccc2c1-c1ccc(Cl)cc1 | 0.28 | 0.2 | – | 3 | 0.013 | – | 59.7 | concentration [8]: 196 nM; minimal effective dose [9]: > 30 mg/kg
20 | O=S(=O)(c1ccc(F)cc1)c1cnc2cc(Cl)ccc2c1-c1ccc(Cl)cc1 | 0.21 | 0.01 | 92.8 | – | – | 0.11 | – | –
21 | O=S(=O)(c1cc(F)cc(F)c1)c1cnc2c(F)cccc2c1-c1ccc(F)cc1 | 0.69 | 0.63 | – | 30 | 0.012 | 0.0133 | 151 | –
22 | O=S(=O)(c1ccc(F)c(Cl)c1)c1cnc2cc(F)ccc2c1-c1ccc(Cl)cc1 | 0.39 | 0.45 | – | 30 | 0.027 | 0.0083 | 373 | Activity [7]: Toxic; concentration [8]: 866 nM; minimal effective dose [9]: 3 to 10 mg/kg; TI [10]: 10; TI [12]: 3.9
23 | O=S(=O)(c1ccc(F)cc1)c1cnc2ccc(Cl)cc2c1-c1ccc(Cl)cc1 | 0.01 | 0.2 | 58.3 | – | – | – | – | –
24 | CN1C(=O)CN=C(c2ccccc2)c2cc(Cl)ccc21 [DIAZEPAM] | – | – | – | – | – | – | – | ED50 [15]: 9.7 mg/kg; minimal effective dose [16]: > 10 mg/kg; minimal effective dose [9]: 2.5 mg/kg; ED50 [17]: 7.8 mg/kg
25 | O=S(=O)(c1ccc(F)cc1)c1cnc2c(F)c(Cl)ccc2c1-c1ccc(Cl)cc1 | 0.01 | 0.01 | 83.6 | – | – | 0.0712 | – | –
26 | O=S(=O)(c1cc(Cl)cc(Cl)c1)c1cnc2c(F)cccc2c1-c1ccc(F)cc1 | 1.01 | 1.06 | – | 30 | 0.025 | 0.0068 | 119 | –
27 | N#Cc1cccc(S(=O)(=O)c2cnc3cc(F)ccc3c2-c2ccc(F)cc2)c1 | 0.39 | 0.7 | – | 10 | 0.02 | 0.0065 | 208 | Activity [7]: Toxic; concentration [8]: 1280 nM; minimal effective dose [9]: 3 to 10 mg/kg; TI [10]: 10; TI [12]: <=8.4
